Activity calls are given as the source filed them. The calls are words filed in the database; no cut-off is given here.
How the values were obtained:
[1] = molecular target: T1, Peroxisome proliferator-activated receptor alpha (Homo sapiens, UniProt Q07869); test: Agonist activity at GAL4-tagged human PPARalpha ligand binding domain expressed in HepG2 cells assessed as transactivation at 5 to 10 uM after 20 hrs by beta-galactosidase reporter gene assay; format: cell-based
T1 sequence (Q07869 whole entry): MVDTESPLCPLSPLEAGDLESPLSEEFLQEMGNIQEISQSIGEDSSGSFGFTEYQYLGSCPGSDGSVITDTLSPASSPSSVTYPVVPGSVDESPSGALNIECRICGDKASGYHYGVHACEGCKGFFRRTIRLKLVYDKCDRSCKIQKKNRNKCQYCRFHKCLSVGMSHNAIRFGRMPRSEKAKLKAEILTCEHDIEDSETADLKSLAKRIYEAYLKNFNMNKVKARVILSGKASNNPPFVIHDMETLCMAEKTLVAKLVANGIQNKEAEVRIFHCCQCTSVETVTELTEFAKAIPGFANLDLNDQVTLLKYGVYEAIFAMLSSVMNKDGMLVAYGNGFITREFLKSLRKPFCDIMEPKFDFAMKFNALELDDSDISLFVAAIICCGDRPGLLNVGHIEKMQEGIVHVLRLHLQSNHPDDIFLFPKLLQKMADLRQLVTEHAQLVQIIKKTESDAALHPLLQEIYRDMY

[2] = molecular target: T2, Peroxisome proliferator-activated receptor alpha (Homo sapiens) (UniProt Q07869); conditions: HepG2, 5 to 10 uM
T2 sequence (whole entry): T1 sequence (Q07869 whole entry)

[3] = molecular target: T1, Peroxisome proliferator-activated receptor alpha; test: Agonist activity at GAL4-tagged human PPARalpha ligand binding domain expressed in HepG2 cells assessed as transactivation after 20 hrs by beta-galactosidase reporter gene assay; format: cell-based
Summary of the method: (§1)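 HepG2 cells were grown in MEM with 10% heat-inactivated FBS and penicillin/streptomycin at 37 °C in 5% CO2. They were seeded at 10^5 cells/well in triplicate and calcium-phosphate transfected 24 h later with GAL4-PPARα LBD (30 ng), pGAL5TKpGL3 luciferase reporter (100 ng) and pCMVβgal (250 ng). Ligands were applied for 20 h. Luciferase was read with β-galactosidase measured alongside. Experiments were repeated at least twice.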

[4] = molecular target: T3, Peroxisome proliferator-activated receptor gamma (Homo sapiens, UniProt P37231); test: Agonist activity at GAL4-tagged human PPARgamma ligand binding domain expressed in HepG2 cells assessed as transactivation after 20 hrs by beta-galactosidase reporter gene assay; format: cell-based
T3 sequence (P37231 whole entry): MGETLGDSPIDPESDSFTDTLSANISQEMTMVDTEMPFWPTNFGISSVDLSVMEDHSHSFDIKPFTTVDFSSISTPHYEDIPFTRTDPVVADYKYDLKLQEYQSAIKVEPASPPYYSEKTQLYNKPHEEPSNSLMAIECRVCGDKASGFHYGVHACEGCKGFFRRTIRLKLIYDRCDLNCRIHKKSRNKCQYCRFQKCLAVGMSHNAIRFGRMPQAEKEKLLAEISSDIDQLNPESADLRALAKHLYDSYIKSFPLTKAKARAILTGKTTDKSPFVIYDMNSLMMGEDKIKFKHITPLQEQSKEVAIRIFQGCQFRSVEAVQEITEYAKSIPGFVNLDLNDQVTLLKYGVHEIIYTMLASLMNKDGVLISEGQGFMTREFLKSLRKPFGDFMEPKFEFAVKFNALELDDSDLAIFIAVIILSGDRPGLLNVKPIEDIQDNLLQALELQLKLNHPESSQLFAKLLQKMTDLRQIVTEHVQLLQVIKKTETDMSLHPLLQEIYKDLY

[5] = molecular target: T2, Peroxisome proliferator-activated receptor alpha (Homo sapiens); test: Agonist activity at GAL4-tagged human PPARalpha ligand binding domain expressed in HepG2 cells assessed as transactivation after 20 hrs by beta-galactosidase reporter gene assay relative to Wy-14643; format: cell-based
Summary of the method: as §1, with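 “alongside. Wy-14,643 was the reference.” for “alongside.”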

[6] = molecular target: T4, Peroxisome proliferator-activated receptor gamma (Homo sapiens) (UniProt P37231); test: Agonist activity at GAL4-tagged human PPARgamma ligand binding domain expressed in HepG2 cells assessed as transactivation after 20 hrs by beta-galactosidase reporter gene assay relative to pioglitazone; format: cell-based
T4 sequence (whole entry): T3 sequence (P37231 whole entry)
Summary of the method: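 HepG2 cells were cultured in MEM with 10% heat-inactivated FBS at 37 °C in 5% CO2 and seeded at 10^5 cells/well in triplicate. After 24 h they were calcium-phosphate transfected with GAL4-PPARγ LBD (30 ng), pGAL5TKpGL3 luciferase reporter (100 ng) and pCMVβgal (250 ng). Cells were treated with ligands for 20 h. Luciferase and β-galactosidase activities were measured in extracts. Pioglitazone was the reference. Experiments were run at least twice.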

[7] = molecular target: T3, Peroxisome proliferator-activated receptor gamma; test: Agonist activity at GAL4-tagged human PPARgamma ligand binding domain expressed in HepG2 cells assessed as transactivation at 5 to 10 uM after 20 hrs by beta-galactosidase reporter gene assay; format: cell-based
[8] = molecular target: T4, Peroxisome proliferator-activated receptor gamma (Homo sapiens); conditions: HepG2, 5 to 10 uM

Row | EC50 [1] | EC50 [3] [µM] | EC50 [4] [µM] | Emax [5] [%] | Emax [6] [%] | EC50 [7] | Emax [8] | Compound | Emax [2]
1 |  | 1 | 0.5 | 76 | 70 |  |  | O=C(O)[C@H](Cc1ccc(Cl)cc1)Oc1ccc(Cl)cc1F | 
2 |  | 2.5 | 5.8 | 59 | 21 |  |  | O=C(O)C(Cc1ccccc1)Oc1ccc(Cl)c(C(F)(F)F)c1 (stereo not given) | 
3 |  | 24.8 | 35.2 | 55 | 58 |  |  | O=C(O)[C@H](Cc1ccccc1)Oc1ccc(F)cc1 | 
4 |  |  |  |  |  | Not Active | inactive | Cc1cccc(Nc2cc(Cl)nc(SCC(=O)O)n2)c1C [PIRINIXIC ACID] | 
5 | Not Active |  | 30 |  | 13 |  |  | O=C(O)C(Cc1ccccc1)Oc1ccccc1C(F)(F)F (racemic) | 
6 |  | 1.4 | 0.9 | 76 | 69 |  |  | O=C(O)C(Cc1ccc(Cl)cc1)Oc1ccc(Cl)cc1F (racemic) | 
7 |  | 6.5 | 14.1 | 51 | 40 |  |  | O=C(O)C(Cc1ccccc1)Oc1ccc(Cl)c(F)c1 (stereo not given) | 
8 |  | 19 | 32 | 88 | 11 |  |  | O=C(O)C(Oc1ccc(Cl)cc1F)c1ccccc1 (stereo not given) | 
9 |  | 9.8 | 15.9 | 71 | 44 |  |  | O=C(O)[C@H](Cc1ccccc1)Oc1cccc(C(F)(F)F)c1 | 
10 |  | 10.3 | 16.4 | 38 | 24 |  |  | O=C(O)C(Oc1ccc(Cl)cc1F)c1ccc(Cl)cc1 (stereo not given) | 
11 |  | 6.6 | 4.9 | 66 | 59 |  |  | O=C(O)C(Cc1ccccc1F)Oc1ccc(Cl)cc1 (racemic) | 
12 |  | 21 | 41 | 57 | 33 |  |  | O=C(O)C(Cc1ccccc1)Oc1cccc(F)c1 (racemic) | 
13 |  | 4.9 | 9.6 | 90 | 77 |  |  | O=C(O)[C@H](Cc1ccccc1)Oc1ccc(Cl)cc1 | 
14 |  | 5.1 | 3.5 | 65 | 52 |  |  | O=C(O)C(Cc1cccc(F)c1)Oc1ccc(Cl)cc1 (racemic) | 
15 | Not Active |  | 10 |  | 13 |  |  | O=C(O)C(Oc1cccc(C(F)(F)F)c1)c1ccc(Cl)cc1 (stereo not given) | inactive
16 |  | 2.2 | 2.5 | 101 | 84 |  |  | O=C(O)[C@H](Cc1ccccc1)Oc1ccc(Cl)cc1F | 
17 |  | 22.3 | 19 | 36 | 26 |  |  | O=C(O)C(Cc1ccccc1)Oc1ccccc1F (racemic) | 
18 |  | 4.5 | 2.4 | 101 | 83 |  |  | O=C(O)C(Cc1cccc(F)c1)Oc1ccc(Cl)cc1F (racemic) | 
19 |  | 5.4 | 5.2 | 66 | 57 |  |  | O=C(O)C(Cc1ccc(F)cc1)Oc1ccc(Cl)cc1 (racemic) | 
20 |  |  |  | 81 | 59 |  |  | O=C(O)[C@H](Cc1ccccc1)Oc1ccc(C(F)(F)F)cc1 | 
21 | Not Active |  | 11.6 |  | 20 |  |  | O=C(O)C(Cc1cccc(F)c1)Oc1ccccc1C(F)(F)F (racemic) | 

Row | Compound | EC50 [1] | EC50 [3] [µM] | EC50 [4] [µM] | Emax [5] [%] | Emax [6] [%] | EC50 [7] | Emax [8] | Emax [2]
22 | CCc1ccc(CCOc2ccc(CC3SC(=O)NC3=O)cc2)nc1 (stereo not given) [PIOGLITAZONE] | Not Active |  |  |  |  |  |  | inactive

From ChEMBL document CHEMBL1955801, “Synthesis, biological evaluation and molecular investigation of fluorinated peroxisome proliferator-activated receptors α/γ dual agonists” (Bioorg Med Chem, 2012)
